FN deposition inh = inhibitors of fibronectin matrix deposition, primary screen, AH1F cells, Alexa488-fibronectin fluorescence, plate reader; AH1F fibroblasts, overnight; inhibition, % at 12.6 µM; AID 743247, 2014; hit rate 0.086% among 350,000;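 active means mean inhibition across replicates of 30% or more, regardless of how many single replicates reach that level; inconclusive means mean under 30% yet at least half of replicates reach 30%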;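 further: positive control wells lacked labelled fibronectin entirely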
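Measured by – fluorescence 485/525 nm · System – AH1F fibroblast monolayer, labelled fibronectin deposition · Amount – 10000 cells per well · Buffer or medium – serum-reduced DMEM (2% serum) · Doses – single dose, pinned · Also added – fluorescent fibronectin at 24 nM final · Schedule – 1 h cell attachment, overnight exposure to compound and label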
PGC1a acetyl inh = inhibitors of PGC1a acetylation signal, primary screen, cell-based, U2OS, AlphaScreen, inhibitor mode; AlphaScreen anti-acetyl-lysine; with virally co-expressed GCN5 acetyltransferase; inhibition, % at 15.6 µM; AID 651687, 2012; hit rate 0.17% among 350,000;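 active means every replicate shows inhibition of at least 40%; inconclusive means mean inhibition at least 40% but some replicate below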;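 further: 0% = neutral control wells and 100% = positive control wells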
Cneo AK release = Cryptococcus neoformans cell lysis inducers, primary screen, AK release luminescence, single concentration; AID 651654, 2012; lysis activity, % at 15 µM; hit rate 0.2% among 360,000; C. neoformans lysis, adenylate kinase release luminescence, 4 h; normalised: neutral wells 0, clomiphene wells 100;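 active means mean lysis activity across replicates of at least 80%, whatever share of replicates individually reach that level; inactive means mean lysis activity below 80%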
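Schedule: static 4 h at 37 °C with compound, 1 h detection; system: C. neoformans cells; benchmarks: Clomiphene as positive control; buffer or medium: fresh YPD medium; measure: luminescence rise reflecting yeast cell lysis; measured by: luminescent adenylate kinase detection reagent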
Xi reactivation = activators of inactive X chromosome reactivation, primary screen, imaging, XiGFP fibroblasts, GFP high-content imaging, set 2; XiGFP mouse fibroblasts, % GFP-positive cells imaging, 3 d; cells co-treated with 5-aza-dC sensitizer; scaled so ellipticine positive control = 100%; activation, % at 7.58 µM; hit rate 0.055% among 360,000; AID 743238, 2013;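 active means mean normalized replicate activation at least 10% and every replicate at or above 10%; inconclusive means only one of the two criteria met; inactive means mean below 10% and not all replicates reach 10%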;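 further: 0% = median of on-plate neutral control wells and 100% = ellipticine 6 µM median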
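System: SV40-immortalized XiGFP fibroblast cells, line 68-5-11 / Incubation: 3-day compound exposure, then 15 min fixation at room temperature / Compound: single concentration per compound, delivered by pin transfer / Buffer or medium: DMEM plus 5-aza-dC sensitizer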
F508del corr = F508del CFTR correction, initial screen, CFBE line, single point; hit rate 0.36% among 350,000; AID 720511, 2013; activity (quench increase), % at 7.58 µM; CFBE cells, YFP halide quenching; stimulated with forskolin plus potentiator P3; % fluorescence drop versus neutral controls;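 active means mean added fluorescence quench of at least 8% versus neutral control, with both replicates also reaching 8%; inconclusive means only one of the mean or replicate conditions met; inactive means mean below 8% and not both replicates reaching 8%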;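 further: cells transiently co-express mutant CFTR-F508del with the halide-sensitive YFP; corrector assay measuring rescue of mutant channel to the surface after 24 h compound exposure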
DENV2 CPE rescue = inhibitors of DENV2 cytopathic effect, primary screen, cell-based, plate reader, single concentration; DENV2-infected cells, cytopathic effect rescue; CPE inhibition, % at 9.99 µM; hit rate 1.7% among 350,000; AID 651640, 2012; in the data active means CPE inhibition above about 20%, passing the limit was not always enough; inconclusive means no clear call, values can overlap the other calls; tested in BHK-21 cells;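 further: 0% = median of neutral control wells and 100% = median of positive control wells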
The depositor's hits bear a star. Hits are enriched below; roughly 1.9% of the tested compounds scored in any of these assays.

What do the screens show for `COc1ccc(CCNC2CCCCC2)cc1`?
FN deposition inh: -0.8; Xi reactivation: 0.0; F508del corr: 4.2; DENV2 CPE rescue: -3.9

What do the screens show for `C/C=C/c1ccc([C@@H]2[C@H]3CN(C(=O)Cc4ccncc4)CCCCN3[C@H]2CO)cc1`?
PGC1a acetyl inh: 1.4; Cneo AK release: -3.0; Xi reactivation: 0.0; F508del corr: -2.6; DENV2 CPE rescue: 81.7*

How did O=C1CNC[C@H]2[C@@H](c3ccc(Br)cc3)[C@H](CO)N12 do in these assays?
FN deposition inh: -7.0; PGC1a acetyl inh: 3.3; Xi reactivation: 0.0; F508del corr: -3.1; DENV2 CPE rescue: -4.2

How did CC(C)(C)C(=O)OC[N+](C)(C)CCOC(=O)C(O)(c1ccccc1)C1CCCC1 (stereo not drawn) do in these assays?
FN deposition inh: -4.0; Xi reactivation: 0.3; F508del corr: -0.4; DENV2 CPE rescue: -8.2

How did COC(=O)[C@@H]1[C@@H](CO)[C@@H]2Cn3c(ccc(-c4ccncc4)c3=O)[C@H]1N2CCc1ccccc1 do in these assays?
Cneo AK release: -4.7; Xi reactivation: 0.4; DENV2 CPE rescue: 107.3*

How did O=C(Cc1cccnc1)N1CCCCN2[C@H](C1)[C@H](c1ccc(C#CC3(O)CCCC3)cc1)[C@@H]2CO do in these assays?
PGC1a acetyl inh: 5.1; Cneo AK release: -8.0; Xi reactivation: -0.1; F508del corr: -2.4; DENV2 CPE rescue: 24.8*

What do the screens show for `CC1=NN(c2ccccc2)C(=O)/C1=C/c1c(O)[nH]c(=S)[nH]c1=O`?
PGC1a acetyl inh: -1.2

How did COC(=O)[C@@H]1[C@@H](CO)[C@@H]2Cn3c(ccc(-c4ccccc4)c3=O)[C@H]1N2CCc1ccccc1 do in these assays?
Cneo AK release: 3.5; Xi reactivation: 0.7; F508del corr: -2.7; DENV2 CPE rescue: 5.2

Results for COC(=O)C[C@]1(C(=O)OC)CN(C#N)N(c2ccc(Cl)cc2)C12c1ccccc1-c1ccccc12 ?
FN deposition inh: 40.6*; PGC1a acetyl inh: 18.3; Cneo AK release: 4.8

How did CC(C)NC(=O)N1C[C@@H]2C(c3ccccc3)[C@H](C1)N2C (stereo partly drawn) do in these assays?
Xi reactivation: 0.2

Results for CN(C)C(=O)Oc1ccc(C(=O)c2ccccc2)cc1 ?
PGC1a acetyl inh: 10.5; Cneo AK release: 1.3; F508del corr: 1.1

Results for COc1ccc(C[C@H]2NC[C@H](O)[C@H]2OC(C)=O)cc1 ?
FN deposition inh: 17.6; PGC1a acetyl inh: 89.8*; Cneo AK release: -6.0; Xi reactivation: -0.3; F508del corr: -11.5; DENV2 CPE rescue: -11.7

How did CC1=NN(c2ccccc2)C(=O)/C1=C/c1c(O)[nH]c(=O)[nH]c1=O do in these assays?
FN deposition inh: -4.9; PGC1a acetyl inh: 49.1*; Cneo AK release: 1.7; Xi reactivation: 0.0; F508del corr: -1.1; DENV2 CPE rescue: 5.8

What do the screens show for `CCCNC(=O)N1[C@@H]2c3ccc(-c4ccccc4OC)c(=O)n3C[C@H]1[C@H](CO)[C@H]2C(=O)O`?
Cneo AK release: 0.8; Xi reactivation: 0.3; F508del corr: 0.8; DENV2 CPE rescue: 2.4

Results for O=C(O)C(Br)Br ?
F508del corr: -2.5; DENV2 CPE rescue: 69.9*

Results for CC(C)(C)n1cc(C(=O)c2ccccc2)cc1-c1ccccc1 ?
FN deposition inh: 7.4; Cneo AK release: -2.3; Xi reactivation: 0.1; F508del corr: -0.5; DENV2 CPE rescue: 35.6*

What do the screens show for `C1CCC2CCCCC2C1` (stereo not drawn)?
PGC1a acetyl inh: -5.6; Cneo AK release: 3.3; F508del corr: -1.0; DENV2 CPE rescue: 33.4*

Results for O=S(=O)(NC1CCCC1)OCC(Cl)(Cl)Cl ?
FN deposition inh: 0.3; PGC1a acetyl inh: -1.3; Cneo AK release: 0.1; Xi reactivation: 0.0; F508del corr: 1.2; DENV2 CPE rescue: 27.4*

What do the screens show for `CN1[C@@H]2CN(S(C)(=O)=O)C[C@H]1C2c1ccccc1` (stereo partly drawn)?
FN deposition inh: -12.5; Xi reactivation: 0.2

How did Cc1nc2ccccc2c(=O)n1-c1nccs1 do in these assays?
FN deposition inh: 14.5; Xi reactivation: 0.4; F508del corr: 2.5; DENV2 CPE rescue: 43.3*

How did CS(=O)(=O)N1CC2NC(C1)C2c1ccc(Br)cc1 (stereo not drawn) do in these assays?
FN deposition inh: -13.4; Xi reactivation: 0.4

What do the screens show for `COC(=O)C1=C(c2ccc(Cl)c(C(F)(F)F)c2)C[C@@H]2CC[C@H]1N2C(=O)NCc1cc(C)oc1C(F)(F)F`?
FN deposition inh: 2.1; PGC1a acetyl inh: 4.1; Cneo AK release: 0.8; Xi reactivation: -0.6; F508del corr: 0.7; DENV2 CPE rescue: 25.5*

How did CCOC(=O)c1cc2cc(OC)ccc2n1C1CCN(Cc2ccccc2)CC1 do in these assays?
Xi reactivation: 0.4; F508del corr: 4.4; DENV2 CPE rescue: 35.0*

Results for O=C(Cc1ccccc1)N1CCCCN2[C@H](C1)[C@H](c1ccc(-c3ccccc3)cc1)[C@@H]2CO ?
PGC1a acetyl inh: -7.1; Cneo AK release: -1.7; Xi reactivation: 0.1; F508del corr: -1.5; DENV2 CPE rescue: -10.1

Results for Cn1ncnc2c(=O)n(C)c(=O)nc1-2 ?
PGC1a acetyl inh: 100.1*; Cneo AK release: -10.9

What do the screens show for `NP(=O)(OCCCc1ccccc1)Oc1ccccc1Cl` (stereo not drawn)?
FN deposition inh: -19.7; PGC1a acetyl inh: 2.5; Cneo AK release: -3.1; Xi reactivation: 0.1; F508del corr: -1.1

How did O=C(Cc1ccccn1)N1CCCCN2[C@@H](CO)[C@@H](c3ccc(-c4ccccc4)cc3)[C@@H]2C1 do in these assays?
PGC1a acetyl inh: 3.5; Cneo AK release: -1.1; Xi reactivation: 0.0; F508del corr: 0.0; DENV2 CPE rescue: 8.3

What do the screens show for `COC(=O)[C@@H]1[C@@H](C(=O)OC)C2(c3ccccc3-c3ccccc32)N(c2ccc(Cl)cc2)N1C#N`?
PGC1a acetyl inh: 76.6*; Cneo AK release: 6.5

How did N#Cc1cccc(-c2ccc([C@H]3[C@@H](CO)N4CCCCN(C(=O)Cc5ccccc5)C[C@H]34)cc2)c1 do in these assays?
PGC1a acetyl inh: -9.0; Cneo AK release: -0.3; Xi reactivation: 0.3; F508del corr: 4.3; DENV2 CPE rescue: 26.5*

From PubChem BioAssay
